Measured values taken from ChEMBL document CHEMBL3751667, “Carbamate substituted 2-amino-4,6-diphenylpyrimidines as adenosine receptor antagonists” (Bioorg Med Chem Lett, 2016).
pKi: −log10 of the molar value. Converted amounts (≈) assume the structure as drawn. The source made the active and inactive calls. No cut-off for these calls is given here.

Key:
[1] = biological target: T1, Adenosine receptor A1 (Rattus norvegicus, UniProt P25099); experiment: Displacement of [3H]DPCPX from adenosine A1 receptor in Sprague-Dawley rat whole brain after 1 hr by scintillation counting
T1 sequence (P25099 whole entry): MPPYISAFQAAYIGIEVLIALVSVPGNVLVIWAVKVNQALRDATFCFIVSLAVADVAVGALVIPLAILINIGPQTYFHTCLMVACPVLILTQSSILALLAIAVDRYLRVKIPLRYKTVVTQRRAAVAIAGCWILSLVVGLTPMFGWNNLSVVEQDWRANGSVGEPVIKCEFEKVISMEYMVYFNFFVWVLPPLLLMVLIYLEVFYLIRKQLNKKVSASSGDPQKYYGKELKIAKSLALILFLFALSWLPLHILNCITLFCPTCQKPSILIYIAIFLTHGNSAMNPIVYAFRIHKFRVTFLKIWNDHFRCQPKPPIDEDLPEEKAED

[2] = tested on: Rattus norvegicus; experiment: Reversal of haloperidol-induced catalepsy in Sprague-Dawley rat at 0.4 to 2 mg/kg, ip after 60 mins relative to control; assay type: functional, organism-based
Method in brief: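 Sprague–Dawley rats, drug naïve, three groups; all given haloperidol 5.0 mg/kg i.p. to induce catalepsy. Thirty minutes later: DMSO (control) or test compound at 0.4 or 2 mg/kg. Catalepsy scored by standard bar test 60 minutes after first injection; compared with haloperidol + vehicle group by one-way ANOVA and Dunnett's post test.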

[3] = biological target: Adenosine receptor A2a (Rattus norvegicus, UniProt P30543); experiment: Displacement of [3H]NECA from adenosine A2A receptor in Sprague-Dawley rat striatal membrane after 1 hr by scintillation counting; parameters: species or system Striatum
[4] = organism: Rattus norvegicus; experiment: Selectivity ratio of Ki for adenosine A2A receptor in Sprague-Dawley rat striatal membrane to Ki for adenosine A1 receptor in Sprague-Dawley rat whole brain
Method in brief: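 Index calculated as A2A Ki divided by A1 Ki. Both Ki values come from radioligand binding assays and are given as the mean ± SEM of duplicate determinations.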

[5] = n-octanol-potassium phosphate buffer partition coefficient, log D of the compound at pH 7.4 by shake flask method; assay type: physicochemical
Method in brief: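 Shake flask method; hydrophilic phase potassium phosphate buffer pH 7.4, hydrophobic phase n-octanol.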

[6] = Solubility of the compound at 4.5 mg after 24 hrs by HPLC analysis; assay type: physicochemical
Method in brief: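 Water solubility: excess compound shaken in water at 37 °C.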

Chain of Adenosine receptor A2a (P30543 whole entry): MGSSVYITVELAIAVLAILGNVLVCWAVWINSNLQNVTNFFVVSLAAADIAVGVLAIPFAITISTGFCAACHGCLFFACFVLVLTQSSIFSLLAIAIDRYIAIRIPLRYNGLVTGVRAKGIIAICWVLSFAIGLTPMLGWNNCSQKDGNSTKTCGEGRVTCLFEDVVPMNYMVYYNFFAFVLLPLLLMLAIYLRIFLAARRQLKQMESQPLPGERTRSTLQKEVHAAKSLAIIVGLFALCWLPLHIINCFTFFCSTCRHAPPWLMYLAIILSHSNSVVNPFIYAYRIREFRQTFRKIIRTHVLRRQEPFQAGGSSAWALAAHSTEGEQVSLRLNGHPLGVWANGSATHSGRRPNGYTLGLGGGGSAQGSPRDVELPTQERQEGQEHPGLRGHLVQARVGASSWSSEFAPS

Row | Structure (SMILES) | pKi [1] | Activity [2] | pKi [3] | Ratio Ki [4] | logD [5] | solubility at 24 h [6] [µM]
1 | CN1CCN(C(=O)Oc2cccc(-c3cc(-c4ccccc4)nc(N)n3)c2)CC1 | 8.69 | inactive | 8.80 | 0.8 | 4.03 | 0.22 (≈ 0.0857 µg/mL)
2 | CCN(CC)C(=O)Oc1cccc(-c2cc(-c3ccccc3)nc(N)n2)c1 | 9.33 |  | 7.64 | 49 |  | 
3 | Nc1nc(-c2ccccc2)cc(-c2cccc(OC(=O)N(c3ccccc3)c3ccccc3)c2)n1 | 7.97 |  | 6.35 | 42 |  | 
4 | Nc1nc(-c2ccccc2)cc(-c2cccc(OC(=O)N3CCOCC3)c2)n1 | 8.58 | Active | 8.46 | 1.3 |  | 
5 | CN(C)C(=O)Oc1cccc(-c2cc(-c3ccccc3)nc(N)n2)c1 | 8.69 |  | 7.28 | 25 |  | 
6 | Nc1nc(-c2ccccc2)cc(-c2cccc(OC(=O)N3CCCC3)c2)n1 | 9.08 |  | 7.61 | 30 |  | 
7 | Nc1nc(-c2ccccc2)cc(-c2cccc(OC(=O)N3CCCCC3)c2)n1 | 8.71 |  | 8.05 | 4.6 |  | 
8 | CN(C(=O)Oc1cccc(-c2cc(-c3ccccc3)nc(N)n2)c1)c1ccccc1 | 8.97 |  | 7.40 | 37 |  | 
9 | CC(C)N(C(=O)Oc1cccc(-c2cc(-c3ccccc3)nc(N)n2)c1)C(C)C | 9.76 |  | 7.92 | 69 |  | 
